Assay results: ChEMBL document CHEMBL4834426, “Antimalarial Benzimidazole Derivatives Incorporating Phenolic Mannich Base Side Chains Inhibit Microtubule and Hemozoin Formation: Structure-Activity Relationship and In Vivo Oral Efficacy Studies” (J Med Chem, 2021)
Values after ≈ are worked out from the molar mass of the structure shown. Active and inactive are the calls of the source. The rule behind the calls is not given here.

How the values were obtained:
Plasmodium berghei = assay: Antimalarial activity against GFP-transfected Plasmodium berghei ANKA infected in NMRI mouse model assessed as reduction in parasitemia at 50 mg/kg, po dosed 4 times relative to control; format: functional; set-up: scale not given: the % may be the effect or the level left
Summary of the method: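 Mice (n = 3) infected with GFP-transfected P. berghei ANKA. Compound in 70% Tween-80/30% ethanol, diluted 10-fold in water, given orally at 4, 24, 48 and 72 h post-infection. Blood taken day 4 (96 h); parasitemia by flow cytometry, detection limit 0.1%. Activity = difference in mean % parasitemia between control and treated, as % of control.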

Hemozoin [1] = assay: Inhibition of Beta-hematin in early ring stage Plasmodium falciparum parasitized red blood cells assessed as hemozoin formation formation after 32 hrs by Giemsa staining based haemocytometric counting method
[2] = Metabolic stability in mouse liver microsomes assessed as compound remaining at 1 uM incubated for 30 mins by LC-MS/MS analysis; format: ADME, Microsome; conditions: read-out: Stabilty
Summary of the method: (§1)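 Single-point design: 1 μM compound with 0.4 mg/mL liver microsomes in 0.1 M phosphate buffer pH 7.4 for 30 min. Quenched with ice-cold acetonitrile containing carbamazepine internal standard, centrifuged, analyzed by LC−MS/MS. Percent remaining from internal-standard-corrected peak areas at 30 min versus 0 min. Propranolol, midazolam and MMV390048 as controls.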

Plasmodium falciparum [3] = assay: Antimalarial activity against asexual blood stage drug-sensitive Plasmodium falciparum NF54 infected in erythrocytes assessed as reduction in parasitemia incubated up to 72 hrs by [3H]hypoxanthine incorporation assay; format: functional, organism-based
Summary of the method: (§2)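 [³H]-Hypoxanthine incorporation assay (modified) on asexual blood-stage P. falciparum in vitro. IC₅₀ values are means of ≥2 independent experiments.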

Hemozoin [4] = assay: Inhibition of beta-hematin formation […] incubated for 5 hrs by NP40 detergent-mediated assay
Summary of the method: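 Cell-free β-hematin formation assay in NP-40 (305.5 μM) lipid-mimic medium. Compounds from 20 mM stock serially diluted across wells, in duplicate. Hematin suspended in 1 M acetate buffer pH 4.8; plates incubated ~5 h at 37 °C. Then pyridine solution (with HEPES pH 7.4) and acetone added; absorbance at 405 nm. IC₅₀ by curve fit.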

[5] = test system: Plasmodium falciparum NF54; assay: Inhibition of tubulin polymerization in asexual blood stage Plasmodium falciparum NF54 at 600 nM incubated for 24 hrs by tubulin tracker Oregon Green staining method
Summary of the method: (§3)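 Treatment at 600 nM for asexual parasites (~1% parasitemia, 5% hematocrit, sorbitol-synchronized rings) or 2400 nM for early gametocytes (~2% gametocytemia, 2% hematocrit, 20% I/60% II/20% III). 24 h at 37 °C, 90% N₂/5% CO₂/5% O₂, DMSO <0.1%. Stained with 250 nM Tubulin Tracker Oregon Green 488 for 30 min and Hoechst (100 nM) for 10 min. PBS-washed, imaged live by confocal microscopy. Colchicine (20 μM) positive control.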

Plasmodium falciparum [6] = assay: Antiplasmodial activity against […] Plasmodium falciparum NF54 late gametocytes transfected with GFP-Luc […] at 1 uM incubated for 48 hrs by microscopy based luciferase reporter gene assay relative to control; format: functional
Summary of the method: (§4)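 NF54-Pfs16-GFP-Luc gametocytes, assays set up day 5 (early, stage II/III) or day 10 (late, stage IV/V). Culture at 2−3% gametocytemia, 1.5% hematocrit, 48 h drug exposure at 37 °C under 90% N₂/5% O₂/5% CO₂. Lysates mixed with luciferin; bioluminescence read with 10 s integration. Dual-point: one biological repeat in technical triplicate. Methylene blue (5 μM) reference.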

CHO = assay: Cytotoxicity against CHO cells assessed as inhibition of cell viability by MTT assay; format: cell-based; conditions: Cricetulus griseus
[7] = test system: Plasmodium falciparum NF54; assay: Inhibition of tubulin polymerization in asexual stage (I) Plasmodium falciparum NF54 early gametocytes at 2400 nM incubated for 24 hrs by tubulin tracker Oregon Green staining method; summary of the method: as §3
Plasmodium falciparum [8] = assay: Antiplasmodial activity against […] Plasmodium falciparum NF54 early gametocytes transfected with GFP-Luc […] at 1 uM incubated for 48 hrs by microscopy based luciferase reporter gene assay relative to control; format: functional; summary of the method: as §4
[9] = Kinetic solubility of the compound in pH 6.5 incubated for 24 hrs by HPLC-DAD analysis; format: physicochemical; conditions: buffer, read-out: Kinetic_solubility
Summary of the method: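 Miniaturized shake-flask method. 10 mM DMSO stock dried down, phosphate buffer pH 6.5 added, shaken 24 h at 25 °C. Centrifuged 3500g for 15 min; supernatant analyzed by HPLC-DAD against 10−220 μM DMSO calibration curve. Reserpine, hydrocortisone and MMV390048 as controls.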

Plasmodium falciparum [10] = assay: Antimalarial activity against asexual blood stage multi drug-resistant Plasmodium falciparum K1 infected in erythrocytes assessed as reduction in parasitemia incubated up to 72 hrs by [3H]hypoxanthine incorporation assay; format: functional, organism-based; summary of the method: as §2
[11] = Selectivity index, ratio of IC50 for Cytotoxicity against CHO cells assessed as inhibition of cell viability by MTT assay to IC50 for antimalarial activity against asexual blood stage Plasmodium falciparum NF54 assessed as reduction in parasitemia incubated up to 72 hrs by [3H]hypoxanthine incorporation assay; format: toxicity, cell-based; conditions: hamster, read-out: Selectivity Index
Summary of the method: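 Selectivity index is IC₅₀(CHO)/IC₅₀(NF54). […] IC₅₀ came from nonlinear dose-response fitting. Parasite IC₅₀ came from the [³H]-hypoxanthine assay.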

[12] = Metabolic stability in rat liver microsomes assessed as compound remaining at 1 uM incubated for 30 mins by LC-MS/MS analysis; format: ADME, Microsome; conditions: read-out: Stabilty; summary of the method: as §1
Plasmodium falciparum [13] = assay: Antiplasmodial activity against […] Plasmodium falciparum NF54 early gametocytes transfected with GFP-Luc […] at 5 uM incubated for 48 hrs by microscopy based luciferase reporter gene assay relative to control; format: functional; summary of the method: as §4
[14] = Metabolic stability in human liver microsomes assessed as compound remaining at 1 uM incubated for 30 mins by LC-MS/MS analysis; format: ADME, Microsome; conditions: read-out: Stabilty; summary of the method: as §1
[15] = test system: Plasmodium falciparum NF54; assay: Inhibition of tubulin polymerization in asexual stage (II) Plasmodium falciparum NF54 early gametocytes at 2400 nM incubated for 24 hrs by tubulin tracker Oregon Green staining method; summary of the method: as §3
[16] = Resistance index, ratio of IC50 for antimalarial activity against asexual blood stage multi drug-resistant Plasmodium falciparum K1 to IC50 for antimalarial activity against asexual blood stage drug-sensitive Plasmodium falciparum NF54; format: functional
Summary of the method: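 Resistance index is IC₅₀(K1)/IC₅₀(NF54). Both IC₅₀s came from the [³H]-hypoxanthine incorporation assay, as means of ≥2 independent experiments.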

[17] = test system: Plasmodium falciparum NF54; assay: Inhibition of tubulin polymerization in […] Plasmodium falciparum NF54 early gametocytes at 2400 nM incubated for 24 hrs by tubulin tracker Oregon Green staining method; summary of the method: as §3
Plasmodium falciparum [18] = assay: Antiplasmodial activity against […] Plasmodium falciparum NF54 late gametocytes transfected with GFP-Luc […] at 5 uM incubated for 48 hrs by microscopy based luciferase reporter gene assay relative to control; format: functional; summary of the method: as §4
[19] = Inhibition of tubulin polymerization in asexual blood stage Plasmodium falciparum NF54
Plasmodium falciparum [20] = assay: Antiplasmodial activity against […] Plasmodium falciparum NF54 early gametocytes transfected with GFP-Luc […] incubated for 48 hrs by microscopy based luciferase reporter gene assay relative to control; format: functional, organism-based; conditions: NF54, 48 h
Summary of the method: (§5)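 Transgenic NF54-Pfs16-GFP-Luc gametocytes, read by luciferase reporter. Early assays were set up on day 5 (50% stage II/50% stage III) and late assays on day 10 (40% stage IV/60% stage V). Luciferin was added to lysates at room temperature and bioluminescence read. Methylene blue (5 μM) was the reference. Single-point screens at 1 and 5 μM used n=1 in technical triplicate. IC₅₀ came from a normalized nonlinear fit, n≥3 in triplicate.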

Plasmodium falciparum [21] = assay: Antiplasmodial activity against […] Plasmodium falciparum NF54 late gametocytes transfected with GFP-Luc […] incubated for 48 hrs by microscopy based luciferase reporter gene assay relative to control; format: functional, organism-based; conditions: NF54, 48 h; summary of the method: as §5

SMILES | Activity (Plasmodium berghei) | remaining at 0.5 h, 1 µM [2] | IC50 (Plasmodium falciparum [3]) | inhibition at 1 µM (Plasmodium falciparum [6]) | IC50 (CHO) | inhibition at 1 µM (Plasmodium falciparum [8]) | solubility kinetic at 24 h [9] | IC50 (Plasmodium falciparum [10]) | selectivity ratio at 72 h [11] | remaining at 0.5 h, 1 µM [12] | inhibition at 5 µM (Plasmodium falciparum [13]) | remaining at 0.5 h, 1 µM [14] | Ratio IC50 [16] | inhibition at 5 µM (Plasmodium falciparum [18]) | IC50 [19] | IC50 (Plasmodium falciparum [20]) | IC50 (Plasmodium falciparum [21]) | further results
CCNCc1cc(Cl)cc(Nc2nc3ccccc3[nH]2)c1O | <40% | 97% | 300 nM | 0% | > 50000 nM | 0% | 200 µM (≈ 63.4 µg/mL) | 880 nM | > 166 | 98% | 23% | 93% | 2.93 | 31% |  |  |  | Activity (Hemozoin [1]): Active; IC50 (Hemozoin [4]): 12700 nM; inhibition [5]: Active; inhibition [7]: inactive; inhibition [15]: Active; inhibition [17]: Active
COC(=O)Nc1nc2cc(C(=O)c3ccccc3)ccc2[nH]1 [MEBENDAZOLE] |  |  |  |  |  |  |  |  |  |  |  |  |  |  | 200000 nM |  |  | 
Cc1cc(CNC(C)(C)C)c(O)c(Nc2nc3ccccc3n2Cc2ccc(C(F)(F)F)cc2)c1 | <40% | 62% | 400 nM | 0% | 30000 nM | 45% | 50 µM (≈ 24.1 µg/mL) | 230 nM | 75.1 | 41% | 96% | 99% | 0.58 | 62% |  | 920 nM |  | 
CCNCc1cc(Cl)cc(Nc2nc3ccccc3n2Cc2ccc(C(F)(F)F)cc2)c1O | <40% | 73% | 280 nM | 0% | 33800 nM | 66% | 12 µM (≈ 5.7 µg/mL) | 110 nM | 121 | 66% | 91% | 94% | 0.39 | 8% |  | 430 nM | > 5000 nM | Activity (Hemozoin [1]): inactive; IC50 (Hemozoin [4]): 33300 nM
COc1cc2c(c(OC)c1OC)-c1ccc(OC)c(=O)cc1[C@@H](NC(C)=O)CC2 [COLCHICINE] |  |  |  |  |  |  |  |  |  |  |  |  |  |  | 10000 nM |  |  | 
CCCSc1ccc2[nH]c(NC(=O)OC)nc2c1 [ALBENDAZOLE] |  |  |  |  |  |  |  |  |  |  |  |  |  |  | 30000 nM |  |  | 
CC(C)(C)NCc1cc(Cl)cc(Nc2nc3cc(F)c(F)cc3n2Cc2ccc(C(F)(F)F)cc2)c1O | <40% | 94% | 190 nM | 31% | > 50000 nM | 14% | < 5 µM | 90 nM | > 263 | 94% | 70% | 89% | 0.47 | 1% |  | 690 nM |  | 
CCN(CC)Cc1cc(F)cc(Nc2nc3ccccc3n2Cc2ccc(C(F)(F)F)cc2)c1O |  |  | 170 nM | 0% | > 50000 nM | 74% |  | 190 nM | > 294 |  | 90% |  | 1.12 | 10% |  | 97 nM | > 5000 nM | 
COC(=O)Nc1nc2cc(C(=O)c3cccs3)ccc2[nH]1 [NOCODAZOLE] |  |  |  |  |  |  |  |  |  |  |  |  |  |  | 17000 nM |  |  | 
CCNCc1cc(C)cc(Nc2nc3cc(F)c(F)cc3n2Cc2ccc(C(F)(F)F)cc2)c1O |  | 93% | 260 nM | 0% | 2040 nM | 86% | 16 µM (≈ 7.85 µg/mL) | 130 nM | 7.84 | 77% | 94% | 99% | 0.5 | 24% |  | 210 nM | 2330 nM | 
CCN(CC)Cc1cc(Cl)cc(Nc2nc3ccccc3n2Cc2ccc(C(F)(F)F)cc2)c1O |  |  | 150 nM | 2% | > 50000 nM | 69% |  | 50 nM | > 333 |  | 89% |  | 0.33 | 10% |  | 56 nM | 1900 nM | 
